Measurements gathered from unrelated publications.
Compare with care: the assays were run in different laboratories.
Cell line: CCRF-CEM
Observed: cell growth or viability

| SMILES | technique | time | IC50 |
| --- | --- | --- | --- |
| COc1ccc(C(=O)c2cc3c(-c4ccccc4)c(O)ccc3o2)cc1 |  | 72 h | 0.88 µM |
| CC[C@]1(O)C[C@@H]2CN(CCc3c([nH]c4ccccc34)[C@@](C(=O)OC)(c3cc4c(cc3OC)N(C)[C@H]3[C@@](O)(C(=O)OC)[C@H](OC(C)=O)[C@]5(CC)C=CCN6CC[C@]43[C@@H]65)C2)C1 | MTT | 72 h | 0.002 µM |
| O=C1NCCc2[nH]c(-c3ccncc3)cc21 |  |  | 2.5 µM |
| COc1ccc(CCc2cc(C#N)c(N)s2)cc1 |  | 48 h | 7.2 µM |
| O=C(CN1C(=O)SC(=Cc2ccccc2)C1=O)Nc1ccc(F)cc1F | MTT | 48 h | 32.3 µM |
| COc1cc(OC)cc(C(=O)c2cc3c(-c4ccccc4)c(O)ccc3o2)c1 |  | 72 h | 9.6 µM |
| N#Cc1cc(CCc2ccccc2)sc1N |  | 48 h | 32 µM |
| CCC[C@H](Nc1nc(-c2ccc(NC(=O)NCC)c(OC)c2)ncc1C)c1cccnc1 | fluorescence | 72 h | 0.0036 µM |
| CCOC(=O)c1c(N)sc(CCc2cc(OC)ccc2OC)c1C(=O)OCC |  | 48 h | 20 µM |
| O=C1C(=Cc2ccccc2)CN(C(=O)C=CC=CC(=O)N2CC(=Cc3ccccc3)C(=O)C(=Cc3ccccc3)C2)CC1=Cc1ccccc1 |  | 72 h | 39.2 µM |
| COc1ccc(OC)c(CCc2cc(C#N)c(N)s2)c1 |  | 48 h | 0.035 µM |
| O=C1C(=Cc2ccccc2)CN(C(=O)CC(=O)N2CC(=Cc3ccccc3)C(=O)C(=Cc3ccccc3)C2)CC1=Cc1ccccc1 |  | 72 h | 0.2 µM |
| Cc1ccc(C=C2SC(=O)N(CC(=O)Nc3ccc(Cl)cc3C(F)(F)F)C2=O)cc1 | MTT | 48 h | 31.8 µM |
| COC(=O)c1cc(CCc2cc(OC)ccc2OC)sc1N |  | 48 h | 1.4 µM |
| O=C(CN1C(=O)SC(=Cc2ccc(F)cc2)C1=O)Nc1cccc(C(F)(F)F)c1 | MTT | 48 h | 30.1 µM |
| O=C1C(=Cc2ccccc2)CN(C(=O)CCC(=O)N2CC(=Cc3ccccc3)C(=O)C(=Cc3ccccc3)C2)CC1=Cc1ccccc1 |  | 72 h | 1.21 µM |
| COc1ccccc1C(=O)c1cc2c(-c3ccccc3)c(O)ccc2o1 |  | 72 h | 19 µM |
| O=C(CN1C(=O)SC(=Cc2ccccc2)C1=O)Nc1nc2c(Cl)cccc2s1 | MTT | 48 h | 35.1 µM |
| COc1cccc(C(=O)c2cc3c(-c4ccccc4)c(O)ccc3o2)c1 |  | 72 h | 35 µM |
| O=C1C(=Cc2ccccc2)CN(C(=O)C=CC(=O)N2CC(=Cc3ccccc3)C(=O)C(=Cc3ccccc3)C2)CC1=Cc1ccccc1 |  | 72 h | 7.75 µM |
| COc1ccccc1CCc1cc(C#N)c(N)s1 |  | 48 h | 6.8 µM |
| COc1ccc(C(=O)c2cc3c(-c4ccccc4)c(OC)ccc3o2)cc1 |  | 72 h | 1.5 µM |
| CCc1ccc(CCOc2ccc(CC3SC(=O)NC3=O)cc2)nc1 (centres unmarked) | MTT | 48 h | 17.9 µM |
